Laboratory results as given in ChEMBL document CHEMBL1144169, “Synthesis and cytotoxic activity of heterocyclic ring-substituted betulinic acid derivatives” (Bioorg Med Chem Lett, 2008).
Converted amounts (≈) assume the structure as drawn.

Experiments:
DU-145 = test: Cytotoxicity against human DU145 cells after 72 hrs by MTT assay; type: functional, cell-based; conditions: DU-145, 72 h
Outline: (§1)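 Cells harvested from 70–80% confluent cultures by trypsin/EDTA and seeded at 5000 cells/well in DMEM for 24 h. Compounds were dissolved in DMSO and diluted in medium to 0.5–20, with final DMSO below 1%. After 72 h at CO2, MTT was added for 3 h at 37 °C. Medium was replaced with DMSO and OD read at 540 nm. IC50 ± SD, three independent experiments.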

MIA PaCa-2 [1] = test: Cytotoxicity against human MIA PaCa2 cells after 72 hrs by MTT assay; type: functional, cell-based; conditions: MIA PaCa-2, 72 h; outline: as §1
HBL-100 = test: Cytotoxicity against human HBL100 cells after 72 hrs by MTT assay; type: functional, cell-based; conditions: HBL-100, 72 h; outline: as §1
PA-1 = test: Cytotoxicity against human PA-1 cells after 72 hrs by MTT assay; type: functional, cell-based; conditions: PA-1, 72 h; outline: as §1
SW-620 = test: Cytotoxicity against human SW620 cells after 72 hrs by MTT assay; type: functional, cell-based; conditions: SW-620, 72 h; outline: as §1
NIH3T3 [2] = test: Cytotoxicity against mouse NIH3T3 cells after 72 hrs by MTT assay; type: cell-based; conditions: NIH3T3, 72 h; outline: as §1
K562 = test: Cytotoxicity against human K-562 cells after 72 hrs by MTT assay; type: functional, cell-based; conditions: K562, 72 h
A549 = test: Cytotoxicity against human A549 cells after 72 hrs by MTT assay; type: functional, cell-based; conditions: A549, 72 h; outline: as §1
NIH3T3 [3] = test: Selectivity index, ratio of IC50 for mouse NIH3T3 cells to IC50 for human SW620 cells; type: functional
MIA PaCa-2 [4] = test: Selectivity index, ratio of IC50 for mouse NIH3T3 cells to IC50 for human MIA PaCa2 cells; type: functional

Structure (SMILES)	IC50 (DU-145) [µg/mL]	IC50 (MIA PaCa-2 [1]) [µg/mL]	IC50 (HBL-100) [µg/mL]	IC50 (PA-1) [µg/mL]	IC50 (SW-620) [µg/mL]	IC50 (NIH3T3 [2]) [µg/mL]	IC50 (K562) [µg/mL]	IC50 (A549) [µg/mL]	Ratio IC50 (NIH3T3 [3])	Ratio IC50 (MIA PaCa-2 [4])
CC(C)[C@@H]1CC[C@]2(C(=O)O)CC[C@]3(C)[C@H](CC[C@@H]4[C@@]5(C)Cc6c([nH]c7ccc(F)cc67)C(C)(C)[C@@H]5CC[C@]43C)[C@@H]12	> 20	8.4 (≈ 15.3 µM)	> 20	> 20	7.28 (≈ 13.3 µM)	14.6 (≈ 26.6 µM)	14 (≈ 25.6 µM)	8.89 (≈ 16.2 µM)	–	–
C=C(C)[C@@H]1CC[C@]2(C(=O)NCC(=O)O)CC[C@]3(C)[C@H](CC[C@@H]4[C@@]5(C)Cc6c([nH]c7ccccc67)C(C)(C)[C@@H]5CC[C@]43C)[C@@H]12	7 (≈ 12 µM)	0.67 (≈ 1.15 µM)	> 20	3 (≈ 5.13 µM)	8.7 (≈ 14.9 µM)	0.68 (≈ 1.16 µM)	11.9 (≈ 20.4 µM)	3.53 (≈ 6.04 µM)	–	–
CC(C)[C@@H]1CC[C@]2(C(=O)O)CC[C@]3(C)[C@H](CC[C@@H]4[C@@]5(C)Cc6c(oc7ccccc67)C(C)(C)[C@@H]5CC[C@]43C)[C@@H]12	> 20	8.8 (≈ 16.6 µM)	> 20	> 20	> 20	20 (≈ 37.7 µM)	15.3 (≈ 28.8 µM)	7.1 (≈ 13.4 µM)	–	–
CC(C)[C@@H]1CC[C@]2(C(=O)O)CC[C@]3(C)[C@H](CC[C@@H]4[C@@]5(C)Cc6c([nH]c7ccc(Cl)cc67)C(C)(C)[C@@H]5CC[C@]43C)[C@@H]12	6.5 (≈ 11.5 µM)	15.2 (≈ 26.9 µM)	> 20	6.6 (≈ 11.7 µM)	5.9 (≈ 10.5 µM)	19 (≈ 33.7 µM)	> 20	8.8 (≈ 15.6 µM)	–	–
C=C(C)[C@@H]1CC[C@]2(C(=O)O)CC[C@]3(C)[C@H](CC[C@@H]4[C@@]5(C)Cc6c([nH]c7ccc(F)cc67)C(C)(C)[C@@H]5CC[C@]43C)[C@@H]12	> 20	17.4 (≈ 31.9 µM)	> 20	> 20	9.16 (≈ 16.8 µM)	> 20	10.9 (≈ 20.1 µM)	17.8 (≈ 32.6 µM)	–	–
C=C(C)[C@@H]1CC[C@]2(C(=O)O)CC[C@]3(C)[C@H](CC[C@@H]4[C@@]5(C)CC[C@H](O)C(C)(C)[C@@H]5CC[C@]43C)[C@@H]12 [BETULINIC ACID]	> 20	10.3 (≈ 22.6 µM)	5.02 (≈ 11 µM)	11.5 (≈ 25.2 µM)	13.3 (≈ 29 µM)	4.37 (≈ 9.57 µM)	3.25 (≈ 7.12 µM)	3 (≈ 6.57 µM)	–	–
C=C(C)[C@@H]1CC[C@]2(C(=O)O)CC[C@]3(C)[C@H](CC[C@@H]4[C@@]5(C)Cc6c([nH]c7ccccc67)C(C)(C)[C@@H]5CC[C@]43C)[C@@H]12	8.86 (≈ 16.8 µM)	6.7 (≈ 12.7 µM)	10.3 (≈ 19.5 µM)	6.01 (≈ 11.4 µM)	5.15 (≈ 9.76 µM)	6.9 (≈ 13.1 µM)	10 (≈ 19 µM)	7.6 (≈ 14.4 µM)	–	–
C=C(C)[C@@H]1CC[C@]2(C(=O)O)CC[C@]3(C)[C@H](CC[C@@H]4[C@@]5(C)Cc6c([nH]c7c(F)cccc67)C(C)(C)[C@@H]5CC[C@]43C)[C@@H]12	> 20	3.3 (≈ 6.05 µM)	3.5 (≈ 6.41 µM)	–	> 20	2.1 (≈ 3.85 µM)	8.7 (≈ 15.9 µM)	3 (≈ 5.5 µM)	–	–
C=C(C)[C@@H]1CC[C@]2(C(=O)O)CC[C@]3(C)[C@H](CC[C@@H]4[C@@]5(C)Cc6c(n(C)c7ccccc67)C(C)(C)[C@@H]5CC[C@]43C)[C@@H]12	20 (≈ 36.9 µM)	5.34 (≈ 9.86 µM)	19.5 (≈ 36 µM)	> 20	> 20	15.1 (≈ 27.9 µM)	7.73 (≈ 14.3 µM)	6.9 (≈ 12.7 µM)	–	–
CC(C)[C@@H]1CC[C@]2(C(=O)O)CC[C@]3(C)[C@H](CC[C@@H]4[C@@]5(C)Cc6c(n(C)c7ccccc67)C(C)(C)[C@@H]5CC[C@]43C)[C@@H]12	> 20	5.4 (≈ 9.93 µM)	14.1 (≈ 26 µM)	> 20	> 20	> 20	10.8 (≈ 20 µM)	6.5 (≈ 12 µM)	–	–
C=C(C)[C@@H]1CC[C@]2(C(=O)O)CC[C@]3(C)[C@H](CC[C@@H]4[C@@]5(C)Cc6c([nH]c7ccc(OC)cc67)C(C)(C)[C@@H]5CC[C@]43C)[C@@H]12	5.75 (≈ 10.3 µM)	6.4 (≈ 11.5 µM)	12.8 (≈ 22.9 µM)	5.8 (≈ 10.4 µM)	8.4 (≈ 15.1 µM)	7.5 (≈ 13.4 µM)	> 20	8.2 (≈ 14.7 µM)	–	–
C=C(C)[C@@H]1CC[C@]2(C(=O)NCC(=O)O)CC[C@]3(C)[C@H](CC[C@@H]4[C@@]5(C)Cc6c([nH]c7ccc(Cl)cc67)C(C)(C)[C@@H]5CC[C@]43C)[C@@H]12	10.3 (≈ 16.7 µM)	10.7 (≈ 17.3 µM)	16.5 (≈ 26.6 µM)	6.66 (≈ 10.8 µM)	10.4 (≈ 16.8 µM)	11.2 (≈ 18.1 µM)	> 20	12.4 (≈ 20 µM)	–	–
C=C(C)[C@@H]1CC[C@]2(C(=O)O)CC[C@]3(C)[C@H](CC[C@@H]4[C@@]5(C)Cc6c([nH]c7c(Cl)cccc67)C(C)(C)[C@@H]5CC[C@]43C)[C@@H]12	11.7 (≈ 20.7 µM)	11.6 (≈ 20.6 µM)	11.8 (≈ 21 µM)	6.39 (≈ 11.4 µM)	2 (≈ 3.56 µM)	11.8 (≈ 21 µM)	9.26 (≈ 16.5 µM)	8.7 (≈ 15.5 µM)	6	–
C=C(C)[C@@H]1CC[C@]2(C(=O)O)CC[C@]3(C)[C@H](CC[C@@H]4[C@@]5(C)Cc6c([nH]c7ccc(Cl)cc67)C(C)(C)[C@@H]5CC[C@]43C)[C@@H]12	4.9 (≈ 8.72 µM)	2.44 (≈ 4.34 µM)	11.8 (≈ 20.9 µM)	2.5 (≈ 4.45 µM)	2.7 (≈ 4.8 µM)	4.6 (≈ 8.18 µM)	9.61 (≈ 17.1 µM)	7.14 (≈ 12.7 µM)	–	2
C=C(C)[C@@H]1CC[C@]2(C(=O)O)CC[C@]3(C)[C@H](CC[C@@H]4[C@@]5(C)Cc6c([nH]c7cc(Cl)cc(Cl)c67)C(C)(C)[C@@H]5CC[C@]43C)[C@@H]12	> 20	> 20	> 20	> 20	> 20	4.1 (≈ 6.87 µM)	> 20	5.5 (≈ 9.22 µM)	–	–
